Data published in ChEMBL document CHEMBL4052818, “Design, Synthesis, and Biological Assessment of Biased Allosteric Modulation of the Urotensin II Receptor Using Achiral 1,3,4-Benzotriazepin-2-one Turn Mimics” (J Med Chem, 2017).
Active and inactive are the calls of the source. No cut-off for these calls is given here.

Assays:
[1] = biological target: T1, Urotensin-2 receptor (Rattus norvegicus) (UniProt P49684); test: Allosteric modulation of urotensin-2 receptor in Sprague-Dawley rat thoracic aorta assessed as change in human urotensin-2-mediated aortic ring contraction by measuring urotensin-2 Emax at 10^-5M preincubated for 15 mins followed by urotensin-2 addition relative to KCl (reference value: 103 +/- 2%)
T1 sequence (whole entry): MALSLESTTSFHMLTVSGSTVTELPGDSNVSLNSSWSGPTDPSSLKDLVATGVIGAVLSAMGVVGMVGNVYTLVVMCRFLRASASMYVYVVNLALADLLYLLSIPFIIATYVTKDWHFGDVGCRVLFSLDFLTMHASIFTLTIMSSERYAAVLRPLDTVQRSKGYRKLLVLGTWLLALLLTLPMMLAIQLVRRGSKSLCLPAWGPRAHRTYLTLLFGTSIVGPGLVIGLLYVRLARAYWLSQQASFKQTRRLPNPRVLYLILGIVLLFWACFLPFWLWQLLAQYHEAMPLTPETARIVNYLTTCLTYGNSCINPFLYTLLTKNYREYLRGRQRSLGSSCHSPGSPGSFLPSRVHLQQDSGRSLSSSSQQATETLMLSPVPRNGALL

[2] = biological target: T1, Urotensin-2 receptor (Rattus norvegicus); test: Allosteric modulation of urotensin-2 receptor in Sprague-Dawley rat thoracic aorta assessed as change in URP-mediated aortic ring contraction by measuring URP Emax at 10^-5M preincubated for 15 mins followed by URP addition relative to KCl (reference value: 118 +/- 2%)
[3] = biological target: T1, Urotensin-2 receptor (Rattus norvegicus); test: Agonist activity at urotensin-2 receptor in Sprague-Dawley rat thoracic aorta assessed as induction of aortic ring contraction at 10^-5 M incubated for 15 mins
In short: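 Endothelium-denuded 4 mm thoracic aortic rings from adult male rats (250–300 g) were held in organ baths of oxygenated Krebs–Henseleit. A 40 mM KCl contraction served as the initial control. Each analogue was added alone at 10−5 M, and the contraction was expressed as % of the KCl response.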

[4] = biological target: T2, Urotensin-2 receptor (Homo sapiens) (UniProt Q9UKP6); test: Allosteric modulation of human urotensin-2 receptor expressed in HEK293 cells assessed as change in URP-induced Gq activation by measuring URP Emax at 10^-5 M preincubated for 30 mins followed by URP addition by BRET assay (reference value: 100 +/- 3%); type: cell-based
T2 sequence (whole entry): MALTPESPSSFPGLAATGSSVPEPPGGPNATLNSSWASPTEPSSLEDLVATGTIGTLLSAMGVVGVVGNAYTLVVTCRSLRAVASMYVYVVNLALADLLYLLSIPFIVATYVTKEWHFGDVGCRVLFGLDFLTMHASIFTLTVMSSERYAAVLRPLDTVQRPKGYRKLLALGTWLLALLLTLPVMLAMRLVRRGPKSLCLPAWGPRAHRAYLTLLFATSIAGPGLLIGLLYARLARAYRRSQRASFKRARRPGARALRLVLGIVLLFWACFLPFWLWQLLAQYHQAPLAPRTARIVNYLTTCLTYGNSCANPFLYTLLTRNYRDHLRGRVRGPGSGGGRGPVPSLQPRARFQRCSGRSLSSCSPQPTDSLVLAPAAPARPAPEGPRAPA

[5] = biological target: T2, Urotensin-2 receptor (Homo sapiens); test: Allosteric modulation of human urotensin-2 receptor expressed in HEK293 cells assessed as change in URP-induced G12 activation by measuring URP Emax at 10^-5 M preincubated for 30 mins followed by URP addition by BRET assay (reference value: 100 +/- 7%); type: cell-based
[6] = biological target: T2, Urotensin-2 receptor (Homo sapiens); test: Allosteric modulation of human urotensin-2 receptor expressed in HEK293 cells assessed as change in human urotensin-2-induced G12 activation by measuring urotensin-2 Emax at 10^-5 M preincubated for 30 mins followed by urotensin-2 addition by BRET assay (reference value: 100 +/- 6%); type: cell-based
[7] = biological target: T2, Urotensin-2 receptor (Homo sapiens); test: Agonist activity at human urotensin-2 receptor expressed in HEK293 cells assessed as G12 activation at 10^-5 M […] by BRET assay; type: cell-based
In short: (§1)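 HEK293-UT cells were transfected with a polycistronic BRET biosensor, 2.5 μg for Gq or 0.5 μg for G12, and grown about 40 h. They were then held 2 h in PBS with 0.1% glucose. The analogue (10−5 M) was added alone with coelenterazine 400A. The GFP10/RlucII ratio (515/410 nm) was read over 5 min and normalized to hUII or URP at 10−5 M.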

[8] = biological target: T2, Urotensin-2 receptor (Homo sapiens); test: Allosteric modulation of human urotensin-2 receptor expressed in HEK293 cells assessed as change in human urotensin-2-induced Gq activation by measuring urotensin-2 Emax at 10^-5 M preincubated for 30 mins followed by urotensin-2 addition by BRET assay (reference value: 100 +/- 3%); type: cell-based
[9] = biological target: T2, Urotensin-2 receptor (Homo sapiens); test: Agonist activity at human urotensin-2 receptor expressed in HEK293 cells assessed as Gq activation at 10^-5 M […] by BRET assay; type: cell-based; in short: as §1
[10] = biological target: T1, Urotensin-2 receptor (Rattus norvegicus); test: Allosteric modulation of urotensin-2 receptor in Sprague-Dawley rat thoracic aorta assessed as change in human urotensin-2-mediated aortic ring contraction by measuring urotensin-2 Emax at 1 uM preincubated for 15 mins followed by urotensin-2 addition relative to KCl (reference value: 103 +/- 2%)
[11] = biological target: T1, Urotensin-2 receptor (Rattus norvegicus); test: Allosteric modulation of urotensin-2 receptor in Sprague-Dawley rat thoracic aorta assessed as change in URP-mediated aortic ring contraction by measuring URP Emax at 1 uM preincubated for 15 mins followed by URP addition relative to KCl (reference value: 118 +/- 2%)

Row | Emax [1] [%] | Emax [2] [%] | Activity [3] [%] | Emax [4] [%] | Emax [5] [%] | Emax [6] [%] | Activity [7] | Emax [8] [%] | Activity [9] | Emax [10] [%] | Emax [11] [%] | SMILES
1 | 76 | 110 | < 8 |  |  |  |  |  |  |  |  | CNCCCN1N=C(CCc2nc3ccccc3s2)c2ccccc2N(Cc2ccc(-c3ccccc3)cc2)C1=O
2 | 59 | 111 | < 8 |  |  |  |  |  |  |  |  | NCCCN1N=C(/C=C/c2ccc(O)cc2)c2ccccc2N(Cc2ccc3ccccc3c2)C1=O
3 | 55 | 72 | < 8 |  |  |  |  |  |  |  |  | COc1ccc(CCC2=NN(CCCCN)C(=O)N(Cc3ccc4ccccc4c3)c3ccccc32)cc1
4 | 87 | 114 | < 8 |  |  |  |  |  |  |  |  | CNCCCCN1N=C(CCc2nc3ccccc3s2)c2ccccc2N(Cc2ccc3ccccc3c2)C1=O
5 | 99 | 99 | < 8 |  |  |  |  |  |  |  |  | CNCCCCN1N=C(CCc2nc3ccccc3s2)c2ccccc2N(Cc2cccc3ccccc23)C1=O
6 | 55 | 114 | < 8 |  |  |  |  |  |  |  |  | NCCCCN1N=C(/C=C/c2ccc(O)cc2)c2ccccc2N(Cc2ccc3ccccc3c2)C1=O
7 | 98 | 75 | < 8 | 78 | 90 | 98 | inactive | 83 | inactive |  |  | NCCCCN1N=C(CCc2ccc(O)cc2)c2ccccc2N(Cc2ccc3ccccc3c2)C1=O
8 | 100 | 124 | < 8 |  |  |  |  |  |  |  |  | NCCCCN1N=C(CCc2nc3ccccc3s2)c2ccccc2N(Cc2cccc3ccccc23)C1=O
9 | 68 | 112 | < 8 |  |  |  |  |  |  |  |  | NCCCCN1N=C(CCc2nc3ccccc3s2)c2ccccc2N(Cc2ccc(-c3ccccc3)cc2)C1=O
10 |  |  |  |  |  |  |  |  |  | 61 | 102 | CC(C)[C@H](NC(=O)[C@@H]1CSSC[C@H](NC(=O)[C@H](C)N)C(=O)N[C@@H](Cc2ccccc2)C(=O)N[C@@H](Cc2ccc(-c3ccccc3)cc2)C(=O)N[C@@H](CCCCN)C(=O)N[C@@H](Cc2ccc(O)cc2)C(=O)N1)C(=O)O
11 | 76 | 120 | < 8 |  |  |  |  |  |  |  |  | COc1ccc(/C=C/C2=NN(CCCN)C(=O)N(Cc3ccc4ccccc4c3)c3ccccc32)cc1
12 | 48 | 118 | < 8 | 92 | 72 | 103 | inactive | 92 | inactive |  |  | NCCCCN1N=C(/C=C/c2ccc(O)cc2)c2ccccc2N(Cc2ccc(-c3ccccc3)cc2)C1=O
13 | 118 | 86 | < 8 |  |  |  |  |  |  |  |  | NCCCCN1N=C(CCc2ccc(O)cc2)c2ccccc2N(Cc2ccc(-c3ccccc3)cc2)C1=O
14 | 108 | 110 | < 8 |  |  |  |  |  |  |  |  | COc1ccc(/C=C/C2=NN(CCCCN)C(=O)N(Cc3ccc4ccccc4c3)c3ccccc32)cc1
15 | 75 | 99 | < 8 |  |  |  |  |  |  |  |  | NCCCN1N=C(CCc2nc3ccccc3s2)c2ccccc2N(Cc2ccc(-c3ccccc3)cc2)C1=O
16 | 83 | 284 | < 8 | 83 | 106 | 96 | inactive | 80 | inactive |  |  | COc1ccc(/C=C/C2=NN(CCCCN)C(=O)N(Cc3ccc(-c4ccccc4)cc3)c3ccccc32)cc1
17 | 107 | 96 | < 8 |  |  |  |  |  |  |  |  | NCCCN1N=C(CCc2ccc(O)cc2)c2ccccc2N(Cc2ccc3ccccc3c2)C1=O
18 | 106 | 194 | < 8 |  |  |  |  |  |  |  |  | COc1ccc(/C=C/C2=NN(CCCN)C(=O)N(Cc3ccc(-c4ccccc4)cc3)c3ccccc32)cc1
19 | 100 | 101 | < 8 |  |  |  |  |  |  |  |  | NCCCN1N=C(CCc2nc3ccccc3s2)c2ccccc2N(Cc2cccc3ccccc23)C1=O
20 | 73 | 111 | < 8 |  |  |  |  |  |  |  |  | NCCCCN1N=C(CCc2nc3ccccc3s2)c2ccccc2N(Cc2ccc3ccccc3c2)C1=O
21 | 51 | 115 | < 8 |  |  |  |  |  |  |  |  | NCCCN1N=C(/C=C/c2ccc(O)cc2)c2ccccc2N(Cc2ccc(-c3ccccc3)cc2)C1=O
22 | 59 | 47 | < 8 |  |  |  |  |  |  |  |  | COc1ccc(CCC2=NN(CCCN)C(=O)N(Cc3ccc(-c4ccccc4)cc3)c3ccccc32)cc1
23 | 95 | 90 | < 8 |  |  |  |  |  |  |  |  | NCCCN1N=C(CCc2ccc(O)cc2)c2ccccc2N(Cc2ccc(-c3ccccc3)cc2)C1=O
24 | 82 | 84 | < 8 |  |  |  |  |  |  |  |  | COc1ccc(CCC2=NN(CCCCN)C(=O)N(Cc3ccc(-c4ccccc4)cc3)c3ccccc32)cc1
25 | 45 | 117 | < 8 | 82 | 115 | 96 | inactive | 87 | inactive |  |  | NCCCN1N=C(CCc2nc3ccccc3s2)c2ccccc2N(Cc2ccc3ccccc3c2)C1=O
26 | 55 | 41 | < 8 |  |  |  |  |  |  |  |  | COc1ccc(CCC2=NN(CCCN)C(=O)N(Cc3ccc4ccccc4c3)c3ccccc32)cc1
27 | 90 | 91 | < 8 |  |  |  |  |  |  |  |  | CNCCCCN1N=C(CCc2nc3ccccc3s2)c2ccccc2N(Cc2ccc(-c3ccccc3)cc2)C1=O
